hERG protect: hERG rescue from dofetilide block, primary screen, cell-based, CHO-hERG, FluxOR thallium flux, dofetilide IC70; activation (rescue from dofetilide block), less the hit threshold, % at 10 µM; 0.51% of 310,000 active; dofetilide IC70 present; Voltage-gated inwardly rectifying potassium channel KCNH2 (Homo sapiens), Q12809; AID 1511, 2009;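 active means activation above the mean of controls blocked by dofetilide plus 5 SD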;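 further: thallium influx through hERG after potassium depolarization seen as dye fluorescence rise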
KCNK3 inh: human KCNK3 channel inhibitors, primary screen, CHO cells, FluxOR thallium flux, B-score; FluxOR fluorescence; hits give low values; AID 602410, 2012; 0.84% of 340,000 active; B-score at 10 µM;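 active means B-score under library mean minus 4 SD, starting fluorescence ratio at most library mean plus 5 SD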;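 further: more negative B-score means stronger inhibition of thallium flux through KCNK3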
KCNQ1 block: inhibitors of human KCNQ1 channel, primary screen, cell-based, thallium flux, high-throughput; Potassium voltage-gated channel subfamily KQT member 1 (Homo sapiens), P51787; CHO-K1 KCNQ1, FluxOR thallium flux fluorescence; hits give high values; B-score at 10 µM; 1.3% of 310,000 active; AID 2642, 2010;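 active means compounds whose thallium flux B-score, printed positive for inhibition, exceeds three library SD while starting fluorescence stays within three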;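 further: channel opened by potassium depolarization with thallium stimulus after 20 min compound exposure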
KCNQ1 act: potentiators or activators of KCNQ1 channel, primary screen, cell-based, thallium flux, high-throughput; Potassium voltage-gated channel subfamily KQT member 1 (Homo sapiens), P51787; CHO-K1 KCNQ1, thallium flux FluxOR fluorescence; hits give high values; B-score at 10 µM; 0.35% of 310,000 active; AID 2648, 2010;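 active means fluorescence ratio B-score, a plate-corrected score, at least three library SD, with initial intensity B-score within 5 SD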
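Assay system: stable KCNQ1 CHO-K1 line; medium: assay buffer, equal DMSO in all wells; timing: 90 min dye loading and 20 min compound exposure, both at room temperature; technique: kinetic FluxOR thallium fluorescence, 10-s 1-Hz baseline, 110-s post-stimulus read; read-out basis: B score of baseline-normalized fluorescence ratio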
KCNK9 block: KCNK9 potassium channel inhibitors, primary screen, HEK293 cells, thallium flux | FluxOR thallium flux fluorescence; hits give low values | B-score at 10 µM | 1.2% of 310,000 active | AID 488922, 2010;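 active means ratio B-score over 3 SD below the library mean, with starting fluorescence within 5 SD of its mean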;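 further: negative B-score means less thallium flux so channel inhibition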
KCNK9 block conf: KCNK9 potassium channel inhibitors, confirmation, HEK293 cells, thallium flux, duplicate | FluxOR thallium flux fluorescence | AID 492992, 2010 | shares compounds with KCNK9 block | inhibition, % at 10 µM | 43% of 4,900 active;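 active means thallium signal inhibited by more than 5 SD of the compound-free buffer control wells, on both duplicate plates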;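 further: 0% = assay buffer control wells without compound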
Kir21 sel: mouse Kir2.1 channel inhibition, confirmation, selectivity assay for KCNK9 modulator project, cell-based, HEK293, thallium flux | shares compounds with KCNK9 block | inhibition, % at 10 µM | Kir2.1 cells, FluxOR thallium flux fluorescence | AID 492993, 2010 | 4% of 4,900 active;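 active means thallium signal drop more than 5 SD beyond the mean of the no-compound control wells, seen in both duplicate plates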;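 further: signal is fluorescence rise after thallium addition divided by baseline fluorescence; plate controls were assay buffer only for no effect and full block by chlorpromazine control for full effect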
Target sequence (P35561 whole entry, looked up): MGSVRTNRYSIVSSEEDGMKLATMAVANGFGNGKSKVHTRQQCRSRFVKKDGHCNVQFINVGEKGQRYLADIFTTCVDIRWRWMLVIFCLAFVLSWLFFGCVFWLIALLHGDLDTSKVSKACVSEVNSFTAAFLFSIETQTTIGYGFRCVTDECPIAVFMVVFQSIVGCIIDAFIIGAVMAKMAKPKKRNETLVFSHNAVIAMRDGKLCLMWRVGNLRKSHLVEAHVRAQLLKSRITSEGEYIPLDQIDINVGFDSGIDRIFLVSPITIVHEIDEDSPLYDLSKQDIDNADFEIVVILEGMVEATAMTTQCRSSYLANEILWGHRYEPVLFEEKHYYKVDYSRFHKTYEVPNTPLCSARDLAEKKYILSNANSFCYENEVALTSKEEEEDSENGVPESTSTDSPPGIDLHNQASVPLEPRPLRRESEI
HEK293 Tl ctr: thallium flux in non-induced HEK293 cells, confirmation, counter-screen for KCNK9 inhibitor project, cell-based, second counter screen, non-induced KCNK9-HEK293. shares compounds with KCNK9 block. FluxOR thallium flux. inhibition, % at 10 µM. 40% of 4,900 active. AID 492997, 2010;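 active means thallium signal drop beyond 5 SD of the untreated control mean, on both duplicate plates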;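 further: plate controls were buffer only IC0 wells for no effect and SID17386958 at its maximal inhibitory level for full effect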
The depositor's hits bear a star; i = inactive; x = no result given. The list is not random: actives were taken first. Their share in the collection is about 3.1%.

SMILES	hERG protect	KCNK3 inh	KCNQ1 block	KCNQ1 act	KCNK9 block	KCNK9 block conf	Kir21 sel	HEK293 Tl ctr
COc1ccc(OC)c(NP(=O)(Oc2ccc(Cl)cc2)Oc2ccc(Cl)cc2)c1	-6.2	i	i	i	-11.2*	76.0%*	i	44.0%*
O=C(O)c1ccc(-[n+]2c(-c3ccccc3)cc(-c3ccccc3)cc2-c2ccccc2)cc1	-1.6	i	i	i	i	x	x	x
CCOc1ccccc1CN1CCCC(C(=O)c2cc(F)ccc2F)C1 (centres undefined)	-1.2	i	i	i	i	i	i	i
CCC(C)n1c(O)c(C=Nc2cccc(C(F)(F)F)c2)c(=O)[nH]c1=S (centres undefined)	-3.8	i	i	i	i	x	x	x
NP(=O)(Oc1ccc(Cl)cc1)Oc1ccc(Cl)cc1	-1.9	i	i	i	i	x	x	x
O=C(O)Cn1cc(/C=C2\C(=O)NC(=O)N(c3ccc(Cl)cc3)C2=O)c2ccccc21	-5.0	i	i	i	i	x	x	x
Cc1c(N)c(C)c([N+](=O)[O-])c(C)c1[N+](=O)[O-]	-11.4	i	i	i	i	x	x	x
C[C@H](NC(=O)N1C[C@H]2C[C@@H](C1)c1cccc(=O)n1C2)C(=O)Nc1cccc(F)c1	-5.0	i	i	i	i	x	x	x
O=P(Nc1ccccc1)(Oc1ccccc1)Oc1ccccc1	-11.2	i	i	i	i	x	x	x
CCCCNC(=O)NC(C(N)=O)P(=O)(OCC)OCC (centres undefined)	-5.3	i	i	i	i	x	x	x
CC(C)=CCc1c(O)cc2c(c1O)C(=O)CC(c1ccc(O)cc1)O2 (centres undefined)	-19.8	i	i	i	-16.7*	i	i	i
Cc1cc(=O)oc2c(C)c(OCC(=O)N3CCC(C(=O)O)(c4ccccc4)CC3)ccc12	-7.8	i	i	i	i	x	x	x
CCOC(=O)c1c(C)[nH]c(C)c1C(=O)C(Cc1ccccc1)N(C)C (centres undefined)	-10.4	i	i	i	i	x	x	x
N[C@@]1(C(=O)O)CC[C@@H](C(=O)O)C1	x	i	x	x	x	x	x	x
O=c1[nH]c(=O)n(CCc2ccccc2)c(O)c1C=NC1CC1	-1.7	i	i	i	i	x	x	x
Brc1ccc(-[n+]2c(-c3ccccc3)cc(-c3ccccc3)cc2-c2ccccc2)cc1	-32.7	i	7*	i	-8.27*	64.0%*	58.5%*	i
Cc1ccc(C[n+]2c(-c3ccc(C)cc3)cc(-c3ccc(C)cc3)cc2-c2ccc(C)cc2)cc1	-42.5	-8.73*	i	34*	-13*	61.0%*	81.0%*	38.5%*
Cc1cc(OCC(=O)O)c2c3c(c(=O)oc2c1)CCCC3	-2.9	i	i	i	i	x	x	x
O=C1/C(=C\c2ccc(Cl)c(Cl)c2)N2CCC1CC2	-8.6	i	i	i	i	i	i	i
Cc1nn(CCC#N)c2c1P(=S)(N1CCCC1)OC(c1ccc(F)cc1)=N2 (centres undefined)	-8.0	i	i	i	i	i	i	i
CCCCN1CCC(O)(c2ccccc2)C(C(=O)c2ccccc2)C1 (centres undefined)	-12.2	i	i	i	i	i	i	i
COc1ccccc1CN1CCCC(C(=O)c2ccccc2SC)C1 (centres undefined)	-6.5	i	i	i	i	i	i	i
CCCCNC(=O)c1c(N)n(CCCOC)c2nc3ccccc3nc12	-28.2	i	i	i	-8.73*	i	i	i
CCOC(=O)C1(c2ccccc2)CCN(CCC(C#N)(c2ccccc2)c2ccccc2)CC1	-10.6	i	6*	i	-8.15*	40.5%*	i	38.0%*
CN1Cc2cnnn2-c2ccccc2C1c1ccccc1 (centres undefined)	x	i	x	x	x	x	x	x
SMILES	hERG protect	KCNK3 inh	KCNQ1 block	KCNQ1 act	KCNK9 block	KCNK9 block conf	Kir21 sel	HEK293 Tl ctr
O=C(c1ccco1)c1cn(Cc2ccc(Cl)cc2)c2ccccc12	-15.9	i	i	i	-8.71*	56.5%*	i	37.0%*
COc1ccccc1OCCCn1cc(C(=O)c2ccco2)c2ccccc21	-10.1	i	i	i	-9.76*	32.0%*	i	i
Cc1cc(=O)oc2cc(OCC(=O)N3CCN(Cc4ccc5c(c4)OCO5)CC3)ccc12	-7.3	i	i	i	i	x	x	x
C#CC1(O)CCC2C3CCC4=C/C(=N/OCC(=O)NCC(=O)NC(C(=O)O)C(C)C)CC[C@]4(C)C3CC[C@@]21C (some centres undefined)	-9.7	i	i	i	i	x	x	x
Cc1cc(C)c(C(=O)CN2CCOCC2)c(C)c1	x	i	x	x	x	x	x	x
O=C1CC(=O)N(c2ccccc2)C(=O)N1	x	i	x	x	x	x	x	x
Oc1ccc2ccccc2c1CN1CC=C(c2ccccc2)CC1	-2.5	i	i	i	i	i	i	i
COC(=O)C1=CO[C@@H](C)[C@H]2CN3CC[C@]4(C(=O)Nc5ccccc54)[C@@H]3C[C@H]12	-6.1	i	i	i	i	x	x	x
Cn1c(O)c(C(=N)COc2cccc(Cl)c2)c(=O)n(C)c1=O	-9.5	i	i	i	i	x	x	x
CN(C(=O)Oc1cccc2cccnc12)c1ccccc1	-6.7	i	i	i	i	x	x	x
CCOC(=O)C1(c2ccccc2)CCN(CCC(=O)Nc2ccc(C(=O)OC)cc2)CC1	x	i	x	x	x	x	x	x
COc1cccc(C2CC3C(=O)C=CC2N3Cc2ccccc2)c1 (centres undefined)	-10.7	i	i	i	i	i	i	i
O=C1/C(=C\c2ccncc2)N2CCC1CC2	-2.0	i	i	i	i	x	x	x
Fc1ccc(C2=CCN(C(c3cccs3)c3nnnn3CCc3ccccc3)CC2)cc1 (centres undefined)	-5.7	i	i	i	-14.4*	60.5%*	i	35.5%*
Cc1ccc(OCCn2cccc2/C=C2/C(=O)NC(=O)N(Cc3ccco3)C2=O)cc1	-3.6	i	i	i	i	i	i	i
CN1CCC2(O)OCCCC2C1 (centres undefined)	-1.2	i	i	i	i	x	x	x

Screens deposited in PubChem BioAssay by Johns Hopkins Ion Channel Center.
